37 sequences from the array DNA melting data of Ke et al. (doi:10.1101/2024.01.08.574731) can be followed below.

A short description of series [1]: folding enthalpy; higher = less favourable; fluorescence melt of hairpins on a sequencing array, two-state fit. The settings on record: sodium 0.088 M. In short, it runs like this:
(§1)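 Library hairpins on a sequenced MiSeq flow cell carried annealed Cy3 and quencher oligos, and their Cy3 fluorescence was imaged in 50 mM Na-HEPES pH 8.0 with 25 mM NaCl, in 2.5 °C steps up to 60 °C. Signals were normalised to Cy3 before quenching and to control constructs. Melting temperature and folding enthalpy were obtained from bootstrapped two-state fits, combined by inverse-variance weighting across four replicates, and the fitted temperatures were then raised by 9.35 °C to match UV melts.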

Series [2] in a line: melting temperature; fluorescence melt of hairpins on a sequencing array, two-state fit, raised by 9.35 °C to match UV melts. The settings on record: sodium 0.088 M. In a few lines:
as §1

With GGGTAAACGAAAGTTCCC (((..(((....)))))), the folding enthalpy in series [1] is -20.7 kcal/mol. In addition, in series [2], the Tm stood at 39.8 °C.
On the same counts, the results for GTACAACGAAAGTTTAC (((.(((....)))))) are -11.5 kcal/mol and 27.8 °C.
On the same counts, the results for GTACCCGAAAGGGATTAC ((((((....)))..))) are -9.27 kcal/mol and 25.7 °C.
Regarding GGCAGAGCGAAAGCTGCC (((..(((....)))))), in series [1], the folding enthalpy is -28.6 kcal/mol. In addition, the Tm in series [2] turned out to be 61.9 °C.
Consider GCGTAAGTACGC ((((....)))), for which, in series [1], the folding enthalpy is -23.9 kcal/mol. Moreover, the Tm in series [2] is 52.9 °C.
On the same counts, the results for GAAAACACGAAAGTGTTC (((..(((....)))))) are -11.9 kcal/mol and 35.9 °C.
Consider GCTGGAGGAAACTCCGGC ((.((((....)))).)), for which the folding enthalpy in series [1] is -40.4 kcal/mol. In addition, the Tm in series [2] was determined as 57.1 °C.
The corresponding values for GCATGGGAAACCATGC ((((((....)))))) are -34.4 kcal/mol and 65.6 °C.
Regarding GATCTAATTGTAGATC ((((((....)))))), the folding enthalpy in series [1] was -33 kcal/mol. Also, the Tm in series [2] was 38.8 °C.
On the same counts, the results for GGGGTTGAAAAACCCC ((((((....)))))) are -34.5 kcal/mol and 66.7 °C.
With GATCGTTGAACGATC ((((((...)))))), the folding enthalpy in series [1] was -32.2 kcal/mol. Moreover, the Tm in series [2] was found to be 53.6 °C.
With GTGGGGGGAAACCCCCGC (.(((((....))))).), in series [1], the folding enthalpy is -19.4 kcal/mol. The Tm in series [2] worked out at 60 °C.
The corresponding values for GGCGACGAAAGTCTTGCC ((((((....)))..))) are -19.3 kcal/mol and 48.9 °C.
With GATTCTGGAAACGGAATC (((((.(....).))))), the folding enthalpy in series [1] was -37.2 kcal/mol. In addition, the Tm in series [2] was determined as 44.4 °C.
On to GCTGTGCGAAAGCCCTGC ((.(.((....)).).)), for which the folding enthalpy in series [1] is -15.3 kcal/mol. Also, in series [2], the Tm was found to be 41.9 °C.
Regarding GGAATAGCGAAAGCTTCC (((..(((....)))))), in series [1], the folding enthalpy was -20.2 kcal/mol. Further, the Tm in series [2] is 39.2 °C.
With CAGCAGAAATGCTG (((((....))))), in series [1], the folding enthalpy is -25.6 kcal/mol. For the same sequence, the Tm in series [2] turned out to be 53 °C.
Turning to GATGCGCGAAAGCGATC (((.(((....)))))), in series [1], the folding enthalpy was -12 kcal/mol. The Tm in series [2] is 41.3 °C.
Take GATCAAGACCTTGATC ((((((....)))))): the folding enthalpy in series [1] was -40.2 kcal/mol. In series [2], the Tm was 50.1 °C.
For GGGTTGGGAAACCAACCC (((((((....))))))), the folding enthalpy in series [1] is -32.3 kcal/mol. Further, in series [2], the Tm was 69.3 °C.
On the same counts, the results for GCACCGCGAAAGCGTTGC (((.(((....))).))) are -42.6 kcal/mol and 56.3 °C.
The corresponding values for GGGTGGGGAAACCCATCC ((.((((....)))).)) are -34.7 kcal/mol and 54.2 °C.
For the sequence GAACTTGGAAACAAGTCC (.(((((....))))).), the folding enthalpy in series [1] was -16.4 kcal/mol. In addition, the Tm in series [2] came to 36 °C.
For GGTCTATCGAAAGATACC (((..(((....)))))), in series [1], the folding enthalpy was -10.3 kcal/mol. In addition, the Tm in series [2] is 25.8 °C.
The corresponding values for GCACGTGCGAAAGCATGC (((..(((....)))))) are -8.57 kcal/mol and 40.4 °C.
On the same counts, the results for GAGATAGGAAACTATCTC (((((((....))))))) are -35 kcal/mol and 53.1 °C.
With GATCAATGGATTGATC ((((((....)))))), the folding enthalpy in series [1] is -28.3 kcal/mol. In addition, the Tm in series [2] was found to be 45.2 °C.
The corresponding values for GCAGTGCGAAAGCGCGGC ((.(.((....)).).)) are -31 kcal/mol and 66.7 °C.
Regarding GCGCTAGCGAAAGCTCGC (((..(((....)))))), the folding enthalpy in series [1] is -10.7 kcal/mol. For the same sequence, the Tm in series [2] came out at 45.4 °C.
On the same counts, the results for GCTTAGGCGAAAGCCAGC (((..(((....)))))) are -15.1 kcal/mol and 44.4 °C.
With GTCCTCGAAAGAGCGAC ((((((....))).))), the folding enthalpy in series [1] was -21.4 kcal/mol. Moreover, in series [2], the Tm stood at 45.4 °C.
The corresponding values for GCGTCGCGAAAGCTGCGC (((..((....))..))) are -22.5 kcal/mol and 61.7 °C.
As for GCCTCAGAAATGAGGC ((((((....)))))), in series [1], the folding enthalpy was -30.8 kcal/mol. For the same sequence, the Tm in series [2] worked out at 62.5 °C.
The corresponding values for GTGCGGCGAAAGCCCAC (((.(((....)))))) are -20.7 kcal/mol and 57.6 °C.
Regarding GATGGTGGAAACACTATC (((.(((....))).))), the folding enthalpy in series [1] is -31 kcal/mol. Further, in series [2], the Tm turned out to be 43.1 °C.
On the same counts, the results for GCGGACGGAAACGTCTGC ((.((((....)))).)) are -36.3 kcal/mol and 65.9 °C.
The corresponding values for GTTGTCGGAAACGATAAC (((.(((....))).))) are -34.6 kcal/mol and 47.8 °C.
